# From ChEMBL document CHEMBL1150133, “New saponins from the starfish Certonardoa semiregularis” (J Nat Prod, 2002)
# What was measured:
# [1] = test system: Human immunodeficiency virus 2; experiment: Antiviral activity against HIV2 ROD infected in human MT4 cells assessed as inhibition of virus-induced cytopathic effect after 5 days by MTT assay; format: functional, organism-based; settings: Human immunodeficiency virus 2, ROD, MT4, 120 h
# Outline: (§1)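 MT-4 cells (RPMI 1640/10% FBS), HIV-infected or mock-infected, were plated with 2× concentrated test samples and kept 5 days at 37 °C. Cells were inspected microscopically, then MTT was added for 1 h, dissolved in acidified 2-propanol, and read at 540 nm (690 nm reference). EC50 (50% protection) came from infected wells and CC50 (50% viability loss) from mock-infected wells.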
# [2] = Cytotoxicity against human MT4 cells after 5 days by MTT assay; format: cell-based; outline: as §1
# [3] = test system: Human immunodeficiency virus 1; experiment: Antiviral activity against HIV1 3B infected in human MT4 cells assessed as inhibition of virus-induced cytopathic effect after 5 days by MTT assay; format: functional, organism-based; settings: Human immunodeficiency virus 1, 3B, MT4, 120 h; outline: as §1
# [4] = Cytotoxicity against human HeLa cells after 2 days by MTT assay; format: cell-based
# Outline: (§2)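 In HeLa cells, virus-induced CPE inhibition was run with infected or mock-infected wells, 30 min virus adsorption, and compound in DMEM/2% FBS in duplicate per concentration. After 2 days at 37 °C, MTT read-out gave EC50 from infected wells and CC50 from mock-infected wells.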
# [5] = test system: Encephalomyocarditis virus; experiment: Antiviral activity against Encephalomyocarditis virus EMC infected in human HeLa assessed as inhibition of virus-induced cytopathic effect after 2 days by MTT assay; format: functional, organism-based; settings: Cardiovirus A, 48 h; outline: as §2
# [6] = test system: Vesicular stomatitis Indiana virus; experiment: Antiviral activity against Vesicular stomatitis Indiana virus infected in human HeLa assessed as inhibition of virus-induced cytopathic effect after 2 days by MTT assay; format: functional, organism-based; settings: 48 h
# Outline: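 CPE-inhibition assay with VSV strain Indiana (stock grown in HeLa cells) on confluent HeLa cells (DMEM/5% FBS, gentamycin) in 96-well plates. Infection at 100 CCID50 per well with 30 min adsorption at 37 °C, then the compound in DMEM/2% FBS, duplicate wells per concentration, 2 days at 37 °C. Viability read by MTT; EC50 is the concentration giving 50% protection. Mock-infected wells gave CC50.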
# Coxsackievirus B3 = experiment: Antiviral activity against Coxsackievirus B3 Nancy infected in human HeLa assessed as inhibition of virus-induced cytopathic effect after 2 days by MTT assay; format: functional, organism-based; settings: Enterovirus B, 48 h; outline: as §2
# [7] = Cytotoxicity against african green monkey Vero cells after 3 days by MTT assay; format: cell-based; settings: chlorocebus sabaeus
# Outline: (§3)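 Confluent Vero cells were infected at 100 CCID50 per well, or mock-infected, with 1 h adsorption at 37 °C. Compound in DMEM/2% FBS was added in duplicate per concentration, followed by 3 days at 37 °C. Viability was read by MTT, and EC50 for CPE inhibition and CC50 for cytocidal effect were calculated.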
# Human alphaherpesvirus 1 = experiment: Antiviral activity against HSV1 F infected in african green monkey Vero cells assessed as inhibition of virus-induced cytopathic effect after 3 days by MTT assay; format: functional, organism-based; settings: Human alphaherpesvirus 1, F, 72 h; outline: as §3
# Human alphaherpesvirus 2 = experiment: Antiviral activity against HSV2 MS infected in african green monkey Vero cells assessed as inhibition of virus-induced cytopathic effect after 3 days by MTT assay; format: functional, organism-based; settings: Human alphaherpesvirus 2, MS, 72 h; outline: as §3
SMILES,EC50 [1] [µg/mL],CC50 at 120 h [2] [µg/mL],EC50 [3] [µg/mL],CC50 at 48 h [4] [µg/mL],EC50 [5] [µg/mL],EC50 [6] [µg/mL],EC50 (Coxsackievirus B3) [µg/mL],CC50 at 72 h [7] [µg/mL],EC50 (Human alphaherpesvirus 1) [µg/mL],EC50 (Human alphaherpesvirus 2) [µg/mL]
Cc1cn([C@H]2C[C@H](N=[N+]=[N-])[C@@H](CO)O2)c(=O)[nH]c1=O [ZIDOVUDINE],0.007,1.9,0.001,,,,,,,
Nc1ccn([C@H]2CC[C@@H](CO)O2)c(=O)n1 [ZALCITABINE],0.1,11,0.1,,,,,,,
CO[C@@H]1CO[C@@H](OCC[C@@H](CC[C@@H](C)[C@H]2[C@@H](O)[C@@H](O)[C@H]3[C@@H]4C[C@H](OS(=O)(=O)[O-])[C@H]5[C@@H](O)[C@@H](O)CC[C@]5(C)[C@H]4CC[C@]23C)C(C)C)[C@H](O)[C@H]1O.[Na+] [CERTONARDOSIDE K],> 100,> 100,> 100,57.9,> 57.9,> 57.9,> 57.9,> 100,97.8,82.1
CO[C@H]1[C@H](O[C@H]2[C@H](O[C@@H](CC[C@@H](C)[C@H]3C[C@@H](O)[C@@H]4[C@]3(C)CC[C@@H]3[C@@]5(C)CC[C@H](O)[C@H](O)[C@@H]5[C@@H](OS(=O)(=O)[O-])C[C@]34O)C(C)C)O[C@H](CO)[C@@H]2O)OC[C@@H](OC)[C@@H]1O.[Na+] [CERTONARDOSIDE G],> 100,> 100,> 100,> 100,> 100,> 100,> 100,> 100,> 100,> 100
Nc1nc2c(ncn2COCCO)c(=O)[nH]1 [ACYCLOVIR],,,,,,,,> 10,0.8,2.4
Nc1ccn([C@@H]2O[C@H](CO)[C@@H](O)[C@@H]2O)c(=O)n1 [CYTARABINE],,,,,,,,4.8,1.6,3
CO[C@H]1[C@H](O[C@H]2[C@H](OC[C@@H](C)[C@H](C)/C=C/[C@@H](C)[C@H]3C[C@@H](O)[C@@H]4[C@]3(C)CC[C@@H]3[C@@]5(C)CC[C@H](O)[C@H](O)[C@@H]5[C@@H](O)C[C@]34O)OC[C@@H](O)[C@@H]2OS(=O)(=O)[O-])OC[C@@H](O)[C@@H]1O.[Na+] [CERTONARDOSIDE D],> 100,> 100,> 100,> 100,> 100,> 100,> 100,79.9,> 79.9,> 79.9
